Results reported in ChEMBL document CHEMBL1148969, “Lanostanoid triterpenes from Laetiporus sulphureus and apoptosis induction on HL-60 human myeloid leukemia cells” (J Nat Prod, 2004).
Activity calls are given as the source filed them. The calls are words filed in the database; no cut-off is given here.

How the values were obtained:
HL-60 [1] = experiment: Cytotoxicity against human HL60 cells after 96 hrs by MTT assay; type: functional, cell-based; details: for IC50: HL-60, 96 h
Method in brief: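 HL-60 promyelocytic leukemia cells; growth inhibition read by MTT; IC50 determined graphically for each experiment by curve fitting. Mean ± SEM of two independent experiments with three determinations each; ursolic acid as positive control.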

HL-60 [2] = experiment: Induction apoptosis in human HL60 cells assessed as condensation of chromatin at 10 uM after 8 hrs by fluorescence microscopy; type: functional, cell-based
Method in brief: (§1)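 HL-60 cells cultured with or without 10 µM compound for 8 h, stained with Hoechst 33258; nuclei examined by fluorescence microscopy for chromatin condensation, shrinkage and apoptotic bodies.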

HL-60 [3] = experiment: Induction apoptosis in human HL60 cells assessed as appearance of apoptotic bodies at 10 uM after 8 hrs by fluorescence microscopy; type: functional, cell-based; method in brief: as §1
HL-60 [4] = experiment: Induction apoptosis in human HL60 cells assessed as […] DNA fragmentation at 30 uM after 16 hrs by electrophoresis; type: functional, cell-based
Method in brief: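 Cells treated 16 h at 30 µM; total cellular DNA extracted, run on 2% agarose gel, ethidium bromide stained and internucleosomal ladder viewed under UV; etoposide 3 µM positive control.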

HL-60 [5] = experiment: Induction apoptosis in human HL60 cells assessed as cytochrome c release from mitochondria at 10 uM after 6 hrs by Western blot analysis; type: functional, cell-based
Method in brief: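 Cells treated 6 h at 10 µM; cytosolic fraction isolated and immunoblotted with monoclonal anti-cytochrome c (band near 15 kDa); β-actin loading control.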

HL-60 [6] = experiment: Induction apoptosis in human HL60 cells assessed as caspase 3 activity after 6 hrs; type: functional, cell-based
Method in brief: (§2)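 HL-60 cells given 10 µM for 6 h; lysates with equal protein incubated with colorimetric substrate DEVD-pNA, absorbance at 405 nm. Expressed as fold increase over untreated control; representative experiment in duplicate; etoposide 10 µM positive control.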

HL-60 [7] = experiment: Induction apoptosis in human HL60 cells assessed as appearance of apoptotic nuclei at 30 uM after 8 hrs by fluorescence microscopy; type: functional, cell-based
Method in brief: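 Cells exposed to 30 µM for 8 h, then Hoechst 33258 (bisbenzimide) stained; apoptotic nuclei counted by fluorescence microscopy. Mean ± standard error of one experiment in triplicate, repeated once separately; etoposide as positive control.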

HL-60 [8] = experiment: Induction apoptosis in human HL60 cells assessed as caspase 3 activity at 10 uM after 6 hrs relative to control; type: functional; method in brief: as §2
HL-60 [9] = experiment: Induction apoptosis in human HL60 cells assessed as PARP1 cleavage at 10 uM after 6 hrs by SDS-PAGE; type: functional, cell-based
Method in brief: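 After 6 h at 10 µM, equal protein from whole-cell lysates run on SDS-PAGE, blotted and probed with anti-PARP-1 monoclonal antibody detecting native 116 kDa and cleaved 85 kDa forms; etoposide positive control.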

Row | SMILES | Activity (HL-60 [1]) | IC50 (HL-60 [1]) [µM] | Activity (HL-60 [2]) | Activity (HL-60 [3]) | Activity (HL-60 [4]) | Activity (HL-60 [5]) | Activity (HL-60 [6]) | Activity (HL-60 [7]) | fold change (FC) (HL-60 [8]) | Activity (HL-60 [9])
1 | CC(C)=CCC[C@@H](C(=O)O)[C@H]1C[C@H](O)[C@@]2(C)C3=C(CC[C@]12C)[C@@]1(C)CC[C@H](O)C(C)(C)[C@@H]1CC3 | Dose-dependent effect | 12 | – | – | – | – | – | – | – | –
2 | C=C(CC[C@@H](C(=O)O)[C@H]1C[C@H](O)[C@@]2(C)C3=C(CC[C@]12C)[C@@]1(C)CCC(=O)C(C)(C)[C@@H]1CC3)C(C)C | Dose-dependent effect | 407 | – | – | – | – | – | – | – | –
3 | C=C(CC[C@@H](C(=O)O)[C@H]1C[C@H](OC(C)=O)[C@@]2(C)C3=C(CC[C@]12C)[C@@]1(C)CCC(=O)C(C)(C)[C@@H]1CC3)C(C)C | Dose-dependent effect | 25 | Active | Active | Active | Active | Dose-dependent effect | – | – | –
4 | C=C(CC[C@@H](C(=O)O)[C@H]1CC[C@@]2(C)C3=C(CC[C@]12C)[C@@]1(C)CC[C@H](OC(C)=O)C(C)(C)[C@@H]1CC3)C(C)C [ACETYL EBURICOIC ACID] | Dose-dependent effect | 15 | Active | Active | Active | Active | Dose-dependent effect | Active | 7 | Active
5 | CC(=O)O[C@H]1CC[C@]2(C)C3=C(CC[C@H]2C1(C)C)[C@]1(C)CC[C@H]([C@@H](CCC=C(C)C)C(=O)O)[C@@]1(C)CC3 [ACETYL TRAMETENOLIC ACID] | Dose-dependent effect | 31 | Active | Active | Active | – | Dose-dependent effect | Active | – | –
6 | C=C(CC[C@@H](C(=O)O)[C@H]1CC[C@@]2(C)C3=C(CC[C@]12C)[C@@]1(C)CC[C@H](O)C(C)(C)[C@@H]1CC3)C(C)C [EBURICOIC ACID] | Dose-dependent effect | 25 | Active | Active | Active | – | Dose-dependent effect | – | – | –
7 | C=C(CC[C@@H](C(=O)O)[C@H]1C[C@H](O)[C@@]2(C)C3=C(CC[C@]12C)[C@@]1(C)CC[C@H](O)C(C)(C)[C@@H]1CC3)C(C)C [SULFURENIC ACID] | Dose-dependent effect | 14 | – | – | – | – | – | – | – | –
8 | C[C@H]1[C@H](C)CC[C@]2(C(=O)O)CC[C@]3(C)C(=CC[C@@H]4[C@@]5(C)CC[C@H](O)C(C)(C)[C@@H]5CC[C@]43C)[C@H]12 [URSOLIC ACID] | Dose-dependent effect | 21 | – | – | – | – | – | – | – | –
